Values after ≈ are worked out from the molar mass of the structure shown.
What was measured:
Coxsackievirus B3 = assay: Antiviral activity against Coxsackie virus B3 […] infected in human HeLa cells assessed as reduction of virus-induced cytopathic effect by MTT assay; assay type: functional, organism-based, Nancy
How it was run: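 HeLa monolayers were exposed to 100 TCID₅₀ of CVB3 […] together with serial 2-fold compound dilutions below CC₅₀, in DMEM with 2% serum. Uninfected and untreated infected wells served as controls. Plates were kept at 37 °C in humidified CO₂ until virus control CPE peaked, then read by MTT. IC₅₀ is the concentration reducing CPE by 50%, as mean of three independent experiments.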

[1] = Therapeutic index, CC50 for human HeLa cells to IC50 for Coxsackie virus B3 […]; assay type: cell-based; conditions: read-out: Ratio CC50/IC50
How it was run: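 TI is CC₅₀ divided by IC₅₀. CC₅₀ comes from a 48 h HeLa MTT viability assay; IC₅₀ comes from an MTT-read CPE-inhibition assay with 100 TCID₅₀ CVB3 […] in HeLa cells. Both use DMEM with 2% serum at 37 °C and are means of three independent experiments.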

[2] = Cytotoxicity against human HeLa cells after 48 hrs by MTT assay; assay type: cell-based
How it was run: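 HeLa monolayers were treated with compound at 200–6.25 µg/mL in DMEM with 2% serum for 48 h at 37 °C. MTT (0.5 mg/mL in PBS) was added for 4 h, then DMSO for 30 min at room temperature, and OD was read at 570/630 nm. CC₅₀ was taken from the mean dose-response curve of three independent experiments.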

[3] = Enterovirus B, Nancy, HeLa, read-out: IC50

SMILES	IC50 (Coxsackievirus B3; hela)	selectivity ratio [1]	CC50 at 48 h [2] [µg/mL]	IC50 (Coxsackievirus B3; [3]) [µg/mL]
C[C@@H]1CO[C@@]2(C[C@@H]1OC(=O)c1ccccc1)O[C@@H]1C[C@@H](C(=O)O)C[C@@H](O)[C@]1(O)C2=O [PHYLLAEMBLIC ACID]	Not Active	–	–	–
C[C@@H]1CO[C@@]2(C[C@@H]1OC(=O)c1ccccc1)O[C@@H]1C[C@@H](C(=O)OC[C@H]3O[C@@H](O[C@H]4[C@H](OC(=O)[C@H]5C[C@@H](O)[C@]6(O)C(=O)[C@]7(C[C@H](OC(=O)c8ccccc8)[C@H](C)CO7)O[C@@H]6C5)O[C@H](CO)[C@@H](O)[C@@H]4O)[C@H](O)[C@@H](O)[C@@H]3O)C[C@@H](O)[C@]1(O)C2=O [PHYLLAEMBLICIN F]	Not Active	–	–	–
C[C@@H]1CO[C@@]2(C[C@@H]1OC(=O)c1ccccc1)O[C@@H]1C[C@@H](C(=O)O[C@@H]3O[C@H](CO)[C@@H](O)[C@H](O)[C@H]3O[C@@H]3O[C@H](CO)[C@@H](O)[C@H](O)[C@H]3O[C@@H]3OC[C@H](O)[C@@H](O)[C@@H]3O)C[C@@H](O)[C@]1(O)[C@H]2O [PHYLLAEMBLICIN E]	Not Active	–	–	–
C[C@@H]1CO[C@@]2(C[C@@H]1OC(=O)c1ccc(O)cc1)O[C@@H]1C[C@@H](C(=O)O[C@@H]3O[C@H](CO)[C@@H](O)[C@H](O)[C@H]3O[C@@H]3O[C@H](CO)[C@@H](O)[C@H](O)[C@H]3O)C[C@@H](O)[C@]1(O)C2=O [4'-HYDROXYPHYLLAEMBLICIN B]	Not Active	–	–	–
C[C@@H]1CO[C@@]2(C[C@@H]1OC(=O)c1ccccc1)O[C@@H]1C[C@@H](C(=O)O[C@@H]3O[C@H](CO)[C@@H](O)[C@H](O)[C@H]3O[C@@H]3O[C@H](CO)[C@@H](O)[C@H](O)[C@H]3O[C@@H]3OC[C@@H](O)[C@@H](O)[C@@H]3O)C[C@@H](O)[C@]1(O)C2=O [PHYLLAEMBLICIN C]	–	6.2	67.7 (≈ 77.2 µM)	11 (≈ 12.5 µM)
COC(=O)[C@H]1C[C@@H](O)[C@]2(O)C(=O)[C@]3(C[C@H](OC(=O)c4ccccc4)[C@H](C)CO3)O[C@@H]2C1 [PHYLLAEMBLIC ACID METHY ESTER]	–	9.8	214 (≈ 492 µM)	21.8 (≈ 50.2 µM)
NC(=O)c1ncn([C@@H]2O[C@H](CO)[C@@H](O)[C@H]2O)n1 [RIBAVIRIN]	–	21	426 (≈ 1740 µM)	20.3 (≈ 83.1 µM)
C[C@@H]1CO[C@@]2(C[C@@H]1OC(=O)c1ccccc1)O[C@@H]1C[C@@H](C(=O)O[C@@H]3O[C@H](CO)[C@@H](O)[C@H](O)[C@H]3O)C[C@@H](O)[C@]1(O)C2=O [PHYLLAEMBLICIN A]	Not Active	–	–	–
C[C@@H]1CO[C@@]2(C[C@@H]1OC(=O)c1ccccc1)O[C@@H]1C[C@@H](C(=O)O[C@@H]3O[C@H](CO)[C@@H](O)[C@H](O)[C@H]3O[C@@H]3O[C@H](CO)[C@@H](O)[C@H](O)[C@H]3O)C[C@@H](O)[C@]1(O)C2=O [PHYLLAEMBLICIN B]	–	6.4	50.2 (≈ 67.4 µM)	7.8 (≈ 10.5 µM)

Source: ChEMBL document CHEMBL1152344, “Anti-coxsackie virus B3 norsesquiterpenoids from the roots of Phyllanthus emblica” (J Nat Prod, 2009)
